T cruzi repl – T. cruzi replication inhibition | T. cruzi beta-gal in NIH3T3, luminescence, 90 h | inhibition, % (test concentration not listed) | 300,000 tested, 1.4% active | AID 1885;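 active = mean inhibition across valid replicates above about 55%, limit read from the data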;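 note: signal also drops with host cell toxicity which is not excluded here; 0% = plate median of DMSO wells and 100% = zero luminescence signal; higher percent means less beta-gal luminescence so fewer parasites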
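assay system = mouse NIH/3T3 fibroblasts infected with β-gal-expressing T. cruzi Tulahuen C4 | input = 5,000 NIH/3T3 host cells per well | buffer or medium = DMEM plus 2% FBS | timing = 3 h host attachment, then at least 90 h co-culture | measured by = GalScreen luminescence, 60 min | evaluation = luminescence reflecting intracellular parasite burden, expressed as percent inhibition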
L major viab – Leishmania major promastigote growth inhibition | Leishmania major promastigotes, resazurin fluorescence viability | inhibition, % at 10 µM | 200,000 tested, 9% active | AID 1063; in the data active = inhibition above about 50%;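 note: promastigotes grown with compound for 44 hours at 28 °C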
CHOP UPR activ – activators of apoptotic arm of unfolded protein response (CHOP) | CHO-CHOP luciferase reporter, UPR activation, luminescence; percent of tunicamycin response over DMSO baseline | activation, % at 10 µM | 330,000 tested, 0.34% active | AID 449763;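 active = at 10 µM dose, activation of 40% or more, normalized to positive control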;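 note: 100% = tunicamycin at 10 µg/mL and 0% = DMSO alone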
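Test system: CHO-CHOP cells, stable luciferase reporter of PERK-eIF2a-CHOP signalling | Quantity: 500 CHO-CHOP cells per well | Buffer or medium: F12 plus 10% serum | Compound dosing: 10 µM single point, 0.5% DMSO | Schedule: 6 h compound treatment, 37 °C | Signal: Luciferase luminescence | Control set: Tunicamycin high control, DMSO low control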
XBP1 UPR activ – activators of adaptive arm of unfolded protein response (XBP1) | AID 463104 | activation, % at 20 µM | CHO-XBP1 luciferase reporter, IRE1-XBP1 UPR activation, luminescence; percent of tunicamycin response, DMSO as zero | 330,000 tested, 0.33% active;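 active = versus positive control, 20 µM dose yields 30% or more activation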;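 note: 100% = tunicamycin at 10 µg/mL and 0% = DMSO only wells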
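Material: CHO cell line with stable XBP1 luciferase reporter; schedule: 16-18 h cell attachment at 37 °C, then 6 h compound exposure; signal: glow luminescence from Steady-Glo reagent; medium: serum-containing F12 medium, 10% FBS; benchmarks: tunicamycin 10 µg/mL and vehicle-only wells; read-out: percent activation relative to tunicamycin reference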
Dynein transport – dynein cargo transport inhibition. 220,000 tested, 0.47% active. 3617.4 mouse cells, GR-EGFP nuclear translocation imaging; test concentration mostly 20 µM; stimulated with dexamethasone, 1 µM; active compounds read low. z-score, hits read low;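 active = plate z-score of nuclear minus cytoplasmic receptor signal below a set negative limit, without overly bright fluorescence or cell loss, cut at about -3.5 in these data, passing the limit was not always enough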;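 note: z-score of nuclear minus cytoplasmic ring GR-EGFP intensity difference per well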
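Buffer or medium: tet-free, stripped-serum medium; Also added: dexamethasone, 1.0 µM final; Technique: high-content fluorescence imaging after fixation; Times: 48 h induction, 1 h compound, 30 min dex at 37 °C; Read-out: per-cell GR-EGFP intensity, nucleus versus surrounding cytoplasmic ring, well-averaged.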
CHOP inh – blocks CHOP induction under ER stress | CHO-K1 CHOP-promoter luciferase, tunicamycin-induced, 15-18 h | inhibition, % at 10 µM | 220,000 tested, 3.8% active | AID 2732;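 active = compounds that reduced the stress-induced luciferase reporter signal by more than about 70% of percent inhibition, limit read from the data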;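 note: 0% = tunicamycin plus vehicle and 100% = wells without tunicamycin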
Numbers without * were called inactive. The full list was thinned out, with hits kept by preference.

Screening CNC(=O)c1ccc(-c2ccc(Cl)c(Cl)c2)s1 returned T cruzi repl -1, L major viab 56*, CHOP UPR activ 3, XBP1 UPR activ 2, Dynein transport 0.26 and CHOP inh 5.
COc1ccccc1C(C)NCC(=O)NC(=O)NCc1ccco1 (configuration not stated) was read as T cruzi repl 0, CHOP UPR activ 1 and XBP1 UPR activ -3.
CN(C)C(CNC(=O)c1ccccc1OCc1ccc(Cl)cc1)c1ccco1 (configuration not stated) was read as T cruzi repl -2, CHOP UPR activ 1 and XBP1 UPR activ -2.
For Cc1sc(NC(=O)CSc2nnc(N)s2)c(C#N)c1C the results were T cruzi repl 5, CHOP UPR activ -2 and XBP1 UPR activ 2.
For CN1CCN(S(=O)(=O)c2ccc(Sc3nc4ccccc4[nH]3)c3nsnc23)CC1 the results were T cruzi repl -3, L major viab 100*, CHOP UPR activ 0, XBP1 UPR activ 1, Dynein transport 1.1 and CHOP inh 44.
Screening Cc1ccc2c(c1)c1c(n2C)-c2[nH]ncc2CC1 returned T cruzi repl 13, L major viab 99*, CHOP UPR activ 2, XBP1 UPR activ 4, Dynein transport 0.33 and CHOP inh 64.
Cc1ccc(C)c(S(=O)(=O)N2CCCOC2CNC(=O)C(=O)NCCC2=CCCCC2)c1 (configuration not stated) was read as T cruzi repl 13, L major viab 2, CHOP UPR activ 1, XBP1 UPR activ -1, Dynein transport -0.28 and CHOP inh 33.
Screening O=C(Nc1nnc(C2CC2)o1)c1ccc(S(=O)(=O)N2CCCc3ccccc32)cc1 returned T cruzi repl 59*, L major viab 99*, CHOP UPR activ 6, XBP1 UPR activ -2 and Dynein transport 0.76.
Screening CCn1c(SCC(=O)N2c3ccccc3CCc3ccccc32)nc2c1c(=O)n(C)c(=O)n2C returned T cruzi repl 45, L major viab 60*, CHOP UPR activ 4, XBP1 UPR activ 1 and Dynein transport -0.59.
`Oc1ccc(N=Nc2n[nH]c(-c3ccc(Cl)cc3)n2)cc1` gave T cruzi repl 4, L major viab 0, CHOP UPR activ 5, XBP1 UPR activ -4, Dynein transport -0.81 and CHOP inh 75*.
For O=c1[nH]c(=O)c2ncc(-c3ccc(Cl)cc3)nc2[nH]1 the results were T cruzi repl -9, L major viab 80*, CHOP UPR activ 1, XBP1 UPR activ 4, Dynein transport 1.9 and CHOP inh 30.
Screening CCc1ccc(CCC(=O)Nc2sc(C)c(C)c2C(=O)OC)o1 returned T cruzi repl 21, L major viab 8, CHOP UPR activ 0, XBP1 UPR activ -2, Dynein transport -0.73 and CHOP inh 83*.
S=C(NCc1ccncc1)Nc1ccc(Cl)cc1 was read as T cruzi repl -17, L major viab 26, CHOP UPR activ 0, XBP1 UPR activ -1, Dynein transport -0.46 and CHOP inh -22.
For COc1cc(OC)cc(C(=O)N2CCC(C(=O)Nc3ccc4c(c3)OCCO4)CC2)c1 the results were T cruzi repl -14, L major viab 3, CHOP UPR activ -2, XBP1 UPR activ -6, Dynein transport -1.2 and CHOP inh 31.
`CC1=CC2=NC(=O)/C(=C\c3ccc(-c4cccc(Cl)c4)o3)C(=N)N2O1` gave T cruzi repl -3, L major viab 58*, CHOP UPR activ 1, XBP1 UPR activ 0, Dynein transport 7.9 and CHOP inh 107*.
CCn1cc(C(=O)NCCCN2CCCC(C)C2)c(=O)c2cc(S(=O)(=O)N3CCc4ccccc4C3)ccc21 (configuration not stated) was read as T cruzi repl 27, L major viab 100*, CHOP UPR activ 1, XBP1 UPR activ -3, Dynein transport -1.8 and CHOP inh 20.
For Fc1ccccc1OCCCN1CCOCC1 the results were T cruzi repl -7, L major viab 51*, CHOP UPR activ 1, XBP1 UPR activ -1, Dynein transport 0.51 and CHOP inh -5.
For CCCCNc1nnc(SCC(=O)c2c[nH]c3ccccc23)s1 the results were T cruzi repl 10, L major viab 67*, CHOP UPR activ -2, XBP1 UPR activ -2, Dynein transport -0.43 and CHOP inh 23.
`CCOC(=O)c1cc(CC)sc1NC(=O)C1CC(=O)NN1Cc1ccccc1` (configuration not stated) gave T cruzi repl 22, L major viab 4, CHOP UPR activ 0, XBP1 UPR activ -1, Dynein transport -0.26 and CHOP inh 51.
For Cc1ccc(NC(=S)N(C)Cc2cn(C)c3ccccc23)cc1 the results were T cruzi repl -33, L major viab 63*, CHOP UPR activ 2, XBP1 UPR activ -1, Dynein transport -0.94 and CHOP inh 23.
`Cn1nccc1C(=O)Nc1ccn(C23CC4CC(CC(C4)C2)C3)n1` gave T cruzi repl 2, L major viab 53*, CHOP UPR activ 5, XBP1 UPR activ 1, Dynein transport -0.73 and CHOP inh 35.
For O=C(CCNS(=O)(=O)c1ccccc1F)N1CCN(C/C=C/c2ccccc2)CC1 the results were T cruzi repl 6, CHOP UPR activ 1 and XBP1 UPR activ -2.
Screening Cc1ccc(NP(=O)(c2ccc(N(C)C)cc2NC(=O)c2cccs2)N2CCOCC2)cc1Cl (configuration not stated) returned T cruzi repl 61*, L major viab 58*, CHOP UPR activ 0, XBP1 UPR activ 5, Dynein transport -0.07 and CHOP inh 4.
`CCC(C)(C)C1CCC(=NNC(=S)Nc2ccccc2)CC1` (configuration not stated) gave T cruzi repl 1, L major viab 1, CHOP UPR activ 0, XBP1 UPR activ 2, Dynein transport 0.91 and CHOP inh 27.
`COc1ccc(C(=O)Nc2ncc3c(n2)CC(C)CC3=O)cc1` (configuration not stated) gave T cruzi repl 64*, L major viab -3, CHOP UPR activ 2, XBP1 UPR activ 1, Dynein transport -0.37 and CHOP inh -3.
Screening Cc1nn(-c2ccccc2)c(N2CCCC2)c1/C=N/NC(=O)c1cc2ccccc2cc1O returned T cruzi repl -5, L major viab -9, CHOP UPR activ -1, XBP1 UPR activ -1, Dynein transport -0.38 and CHOP inh 6.

Compound activity deposited in PubChem by several laboratories.
